Experiments:
[1] = molecular target: T1, Prostaglandin E synthase (Mus musculus) (UniProt Q9JM51); experiment: Inhibition of mPGES-1 derived from LPS stimulated mouse NIH3T3 cells microsomal fraction using PGH2 as substrate at 1 uM preincubated for 30 mins prior to substrate addition measured after 1 min by LC-MS/MS analysis relative to control
T1 sequence (whole entry): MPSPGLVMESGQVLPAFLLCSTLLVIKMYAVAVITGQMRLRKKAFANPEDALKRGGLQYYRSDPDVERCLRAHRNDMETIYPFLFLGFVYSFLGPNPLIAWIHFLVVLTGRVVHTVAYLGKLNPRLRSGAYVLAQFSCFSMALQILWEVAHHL

[2] = molecular target: T2, Prostaglandin E synthase (Homo sapiens) (UniProt O14684); experiment: Inhibition of mPGES-1 derived from IL1beta and TNFalpha stimulated human HeLa cells microsomal fraction using PGH2 as substrate at 1 uM preincubated for 30 mins prior to substrate addition measured after 1 min by LC-MS/MS analysis relative to control
T2 sequence (whole entry): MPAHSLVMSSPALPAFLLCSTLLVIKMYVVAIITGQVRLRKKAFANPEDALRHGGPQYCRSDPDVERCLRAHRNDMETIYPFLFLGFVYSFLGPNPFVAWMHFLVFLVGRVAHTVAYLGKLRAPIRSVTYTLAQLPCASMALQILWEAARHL
How it was run: (§1)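 Microsomes were pelleted by ultracentrifugation and resuspended in buffer with 2.5 mM GSH; protein was measured by Bradford. PGE₂ was read by LC-MS/MS after solid-phase extraction with deuterated standards; n ≥ 3.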

[3] = molecular target: T1, Prostaglandin E synthase (Mus musculus); experiment: Inhibition of mPGES-1 derived from LPS stimulated mouse RAW264.7 cells microsomal fraction using PGH2 as substrate at 1 uM preincubated for 30 mins prior to substrate addition measured after 1 min by LC-MS/MS analysis relative to control
How it was run: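 Microsomes came from RAW 264.7 cells stimulated with LPS for 16 h. They were prepared by sonication and ultracentrifugation in 0.1 M potassium phosphate, pH 7.4, with GSH and protease inhibitors, and resuspended with 2.5 mM GSH; protein was measured by Bradford. Compound was tested at the stated final concentration. PGE₂ was quantified by LC-MS/MS after solid-phase extraction with PGE₂-d₄/PGD₂-d₄ standards; SEM, n ≥ 3.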

[4] = molecular target: Prostaglandin G/H synthase 1 (Homo sapiens) (UniProt P23219); experiment: Inhibition of COX1 in human whole blood assessed as residual TXB2 level at 10 uM after 1 hr by LC-MS/MS analysis relative to control
How it was run: (§2)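 Human venous blood was drawn without additives, and compound was added. Samples clotted at 37 °C for 1 h; negative controls were chilled on ice at once. After 5 min on ice, plasma was separated at 4 °C. It was mixed with H₃PO₄, EDTA, BHT and deuterated internal standards, then put through solid-phase extraction. TXB₂ and PGD₂ were measured by LC-MS/MS, relative to vehicle-treated blood.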

[5] = molecular target: Prostaglandin G/H synthase 1 (Homo sapiens) (UniProt P23219); experiment: Inhibition of COX1 in human whole blood assessed as residual PGD2 level at 10 uM after 1 hr by LC-MS/MS analysis relative to control; how it was run: as §2
[6] = molecular target: T3, 5-lipoxygenase/FLAP (Homo sapiens) (UniProt P09917+P20292); experiment: Inhibition of 5-lipoxygenase/FLAP in calcium ionophore-stimulated human whole blood assessed as residual 12(s)HETE level at 10 uM preincubated for 15 mins prior to calcium ionophore-stimulation measured after 15 mins by LC-MS/MS analysis; assay type: protein-complex assay
How it was run: (§3)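 Heparinized human whole blood (500 μL) was preincubated with compound for 15 min at 37 °C. It was then stimulated with 20 μM calcium ionophore A23187 in autologous plasma for 15 min at 37 °C and chilled on ice for 5 min. Plasma was collected by centrifugation at 4 °C. Eicosanoids were recovered by liquid–liquid extraction with deuterated internal standards and quantified by LC-MS/MS (MRM). Levels are relative to vehicle-treated blood.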

Prostaglandin E synthase = molecular target: T4, Prostaglandin E synthase (Homo sapiens, UniProt O14684); experiment: Inhibition of mPGES-1 derived from IL1beta and TNFalpha stimulated human HeLa cells microsomal fraction using PGH2 as substrate preincubated for 30 mins prior to substrate addition measured after 1 min by LC-MS/MS analysis
T4 sequence (O14684 whole entry): T2 sequence (whole entry)
How it was run: as §1, with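 “Bradford. Screening used 1 μM final compound, and IC₅₀ (95% CI) came from increasing concentrations.” for “Bradford.”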

[7] = molecular target: T5, Prostaglandin G/H synthase 2 (Homo sapiens) (UniProt P35354); experiment: Inhibition of COX2 in LPS-stimulated human whole blood assessed as residual PGF2alpha level at 100 uM preincubated for 15 mins prior to LPS-stimulation measured after 24 hrs by LC-MS/MS analysis relative to control
T5 sequence (whole entry): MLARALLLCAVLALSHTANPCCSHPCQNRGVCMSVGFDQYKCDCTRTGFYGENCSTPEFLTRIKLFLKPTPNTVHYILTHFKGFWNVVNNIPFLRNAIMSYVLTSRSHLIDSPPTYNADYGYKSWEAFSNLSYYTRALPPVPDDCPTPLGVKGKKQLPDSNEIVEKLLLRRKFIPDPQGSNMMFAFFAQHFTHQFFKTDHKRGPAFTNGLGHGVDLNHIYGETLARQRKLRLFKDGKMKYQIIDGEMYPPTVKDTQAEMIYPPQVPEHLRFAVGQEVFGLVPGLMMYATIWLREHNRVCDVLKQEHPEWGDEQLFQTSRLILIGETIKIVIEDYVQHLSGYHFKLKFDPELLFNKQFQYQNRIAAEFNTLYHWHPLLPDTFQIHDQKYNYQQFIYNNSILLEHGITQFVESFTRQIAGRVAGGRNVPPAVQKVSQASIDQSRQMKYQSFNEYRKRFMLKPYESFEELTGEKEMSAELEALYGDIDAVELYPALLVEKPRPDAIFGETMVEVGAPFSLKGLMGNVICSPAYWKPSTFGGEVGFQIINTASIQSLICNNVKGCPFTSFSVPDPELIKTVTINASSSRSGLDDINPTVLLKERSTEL
How it was run: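 Human whole blood received compound in DMSO plus acetylsalicylic acid (10 μg/mL) to block COX-1, 15 min at 37 °C. LPS (10 μg/mL final) in autologous plasma was added to induce COX-2/mPGES-1, and blood was incubated 24 h at 37 °C. Samples were chilled on ice 5 min, and plasma prostaglandins were extracted by solid-phase extraction and quantified by LC-MS/MS. Values are relative to vehicle.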

[8] = molecular target: T3, 5-lipoxygenase/FLAP (Homo sapiens); experiment: Inhibition of 5-lipoxygenase/FLAP in calcium ionophore-stimulated human whole blood assessed as residual 15(s)HETE level at 10 uM preincubated for 15 mins prior to calcium ionophore-stimulation measured after 15 mins by LC-MS/MS analysis; assay type: protein-complex assay; how it was run: as §3
[9] = molecular target: T2, Prostaglandin E synthase (Homo sapiens); experiment: Inhibition of mPGES-1 in IL1beta and TNFalpha-stimulated human HeLa cells assessed as PGE2 level at 10 uM after 24 hrs by LC-MS/MS analysis relative to control; assay type: cell-based
How it was run: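 HeLa cells (2 × 10⁴) were grown 24 h at 37 °C. The medium was then replaced with IL-1β (1 ng/mL) + TNFα (5 ng/mL), or PBS for unstimulated controls, together with compound at 1, 10 or 100 μM, or DMSO, for 24 h at 37 °C. Supernatant PGE₂ was quantified by LC-MS/MS after solid-phase extraction with deuterated standards. Inhibition is percent of DMSO control corrected for unstimulated background, SEM, n ≥ 3.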

Sequence of Prostaglandin G/H synthase 1 (Homo sapiens) (P23219 whole entry): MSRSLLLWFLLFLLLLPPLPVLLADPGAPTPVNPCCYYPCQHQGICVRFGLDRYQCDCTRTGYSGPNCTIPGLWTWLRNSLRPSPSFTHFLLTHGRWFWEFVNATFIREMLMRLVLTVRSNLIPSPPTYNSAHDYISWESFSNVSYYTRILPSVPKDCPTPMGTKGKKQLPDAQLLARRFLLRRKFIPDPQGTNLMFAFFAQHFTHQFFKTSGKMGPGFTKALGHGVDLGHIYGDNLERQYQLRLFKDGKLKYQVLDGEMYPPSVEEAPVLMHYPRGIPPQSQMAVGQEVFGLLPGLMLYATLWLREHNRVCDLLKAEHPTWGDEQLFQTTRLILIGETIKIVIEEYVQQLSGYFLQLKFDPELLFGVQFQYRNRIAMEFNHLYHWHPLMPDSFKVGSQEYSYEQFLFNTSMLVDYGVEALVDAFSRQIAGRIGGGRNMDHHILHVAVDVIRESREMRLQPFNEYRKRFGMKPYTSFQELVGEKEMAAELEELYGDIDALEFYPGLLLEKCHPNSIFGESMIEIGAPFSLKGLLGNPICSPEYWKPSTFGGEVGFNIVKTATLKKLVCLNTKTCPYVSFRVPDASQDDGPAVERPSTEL

SMILES	inhibition [1]	inhibition [2]	inhibition [3]	Activity [4]	Activity [5]	Activity [6]	IC50 (Prostaglandin E synthase)	Activity [7]	Activity [8]	inhibition [9]
CCCc1nc2ccc(NC(=O)c3ccccc3Cl)cc2c(=O)n1Cc1ccc(-c2cccc(Cl)c2)cc1	10.7%	66.7%	8.4%	90%	98.5%	80%	130 nM	94.2%	83.1%	–
CCCc1nc2ccc(NC(=O)c3ccccc3Cl)cc2c(=O)n1Cc1ccc(-c2cccc(OC)c2)cc1	4.6%	71.5%	15.3%	89%	91.7%	85.5%	210 nM	92.5%	80%	97%
CCCc1nc2ccc(NC(=O)c3ccccc3Cl)cc2c(=O)n1Cc1ccc(-c2ccc(Cl)cc2)cc1	17.1%	68.8%	12.4%	97.3%	96.1%	93.2%	–	234%	93.8%	–
CCCc1nc2ccc(NC(=O)c3ccccc3Cl)cc2c(=O)n1Cc1ccc(-c2ccccc2)cc1	20.3%	74.2%	11.8%	86.4%	84.9%	110%	220 nM	92.6%	94.2%	70%
CCCc1nc2ccc(NC(=O)c3c(F)cccc3Cl)cc2c(=O)n1Cc1cccc(Cl)c1	–	75.6%	-8.7%	84.4%	89.4%	123%	370 nM	97%	111%	–
CCCc1nc2ccc(NC(=O)c3ccccc3Cl)cc2c(=O)n1Cc1cccc(Cl)c1	-0.8%	86.3%	9.5%	90.4%	86.5%	92.8%	360 nM	81.3%	90.3%	–
CCCc1nc2ccc(NC(=O)c3ccccc3C)cc2c(=O)n1Cc1cccc(Cl)c1	0.9%	63.1%	6%	81.9%	128%	88.9%	260 nM	93.8%	83.4%	–

— ChEMBL document CHEMBL2046422, “Structure-activity relationship of nonacidic quinazolinone inhibitors of human microsomal prostaglandin synthase 1 (mPGES 1)” (J Med Chem, 2012)
